Kir21 block: Kir2.1 (mouse) channel inhibition; HEK293-Kir2.1, FluxOR thallium flux fluorescence; stronger effect = lower value; B-score at 10 µM; hit rate 0.85% among 310,000; AID 1672;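 active = fluorescence ratio B-score at or below minus 3 SD of library scores, with starting-brightness B-score within 2 SD, cut at about -4.2 in these data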;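 note: channel flux triggered by added potassium and thallium sulfate stimulus; B-score of peak minus minimum fluorescence over baseline after thallium stimulus; more negative B-score means stronger Kir2.1 block with less thallium influx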
hERG rescue: compounds protecting human hERG from proarrhythmic drug block. AID 1511. activation (rescue from dofetilide block), less the hit threshold, % at 10 µM. hit rate 0.51% among 310,000. CHO-hERG, FluxOR thallium flux, dofetilide IC70 present;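 active = activation above the mean of controls blocked by dofetilide plus 5 SD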;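 note: thallium influx through hERG after potassium depolarization seen as dye fluorescence rise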
KCNK9 block: human KCNK9 channel inhibition. Q9NPC2. HEK293 KCNK9, FluxOR thallium flux fluorescence; stronger effect = lower value. B-score at 10 µM. hit rate 1.2% among 310,000;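 active = ratio B-score over 3 SD below the library mean, with starting fluorescence within 5 SD of its mean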;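 note: negative B-score means less thallium flux so channel inhibition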
KCNK3 inh: human KCNK3 channel inhibition, primary screen. O14649. B-score at 10 µM. hit rate 0.84% among 340,000. CHO-KCNK3 thallium flux, FluxOR fluorescence; stronger effect = lower value. AID 602410;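 active = B-score under library mean minus 4 SD, starting fluorescence ratio at most library mean plus 5 SD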;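 note: more negative B-score means stronger inhibition of thallium flux through KCNK3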
Target sequence (O14649 whole entry, looked up): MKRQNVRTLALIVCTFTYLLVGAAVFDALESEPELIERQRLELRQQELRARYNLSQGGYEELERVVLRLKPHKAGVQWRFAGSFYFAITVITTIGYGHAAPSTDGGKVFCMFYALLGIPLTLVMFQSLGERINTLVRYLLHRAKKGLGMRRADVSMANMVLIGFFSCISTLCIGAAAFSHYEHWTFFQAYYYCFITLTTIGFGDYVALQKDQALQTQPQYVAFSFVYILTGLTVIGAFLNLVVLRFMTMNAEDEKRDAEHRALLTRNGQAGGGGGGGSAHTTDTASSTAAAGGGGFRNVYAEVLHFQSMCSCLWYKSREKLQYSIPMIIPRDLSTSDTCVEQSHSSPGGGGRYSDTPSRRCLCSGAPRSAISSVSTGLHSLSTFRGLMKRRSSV
KCNQ1 act: potentiators or activators of human KCNQ1 potassium channel; CHO-K1 KCNQ1, thallium flux FluxOR fluorescence; stronger effect = higher value; B-score at 10 µM; hit rate 0.35% among 310,000; AID 2648;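 active = fluorescence ratio B-score, a plate-corrected score, at least three library SD, with initial intensity B-score within 5 SD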
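Schedule – 37 °C overnight plating, 90-min dark dye load, 20-min compound pretreatment · System – stable KCNQ1 CHO-K1 line · Probe or stimulus – thallium- and potassium-containing depolarizing buffer · Measured by – kinetic FluxOR fluorescence, 10 s baseline plus 110 s post-stimulus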
KCNQ1 block: human KCNQ1 channel inhibition | P51787 | CHO-K1 KCNQ1, FluxOR thallium flux fluorescence; stronger effect = higher value | B-score at 10 µM | hit rate 1.3% among 310,000;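 active = compounds whose thallium flux B-score, printed positive for inhibition, exceeds three library SD while starting fluorescence stays within three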;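 note: channel opened by potassium depolarization with thallium stimulus after 20 min compound exposure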
KCNK9 block conf: confirmation of human KCNK9 potassium channel inhibitors; HEK293 KCNK9 cells, FluxOR thallium flux fluorescence; inhibition, % at 10 µM; AID 492992; shares compounds with KCNK9 block; hit rate 43% among 4,900;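 active = thallium signal inhibited by more than 5 SD of the compound-free buffer control wells, on both duplicate plates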
Kir2-1 spec: selectivity of KCNK9 modulators against mouse Kir2.1. shares compounds with KCNK9 block. Kir2.1 cells, FluxOR thallium flux fluorescence. inhibition, % at 10 µM. hit rate 4% among 4,900. AID 492993;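 active = thallium signal drop more than 5 SD beyond the mean of the no-compound control wells, seen in both duplicate plates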;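 note: signal is fluorescence rise after thallium addition divided by baseline fluorescence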
KCNK9 uninduced: second check of KCNK9 modulator effects in non-induced HEK293 cells; hit rate 40% among 4,900; FluxOR thallium flux; inhibition, % at 10 µM; AID 492997; shares compounds with KCNK9 block;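 active = thallium signal drop beyond 5 SD of the untreated control mean, on both duplicate plates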
Of the large screens only hits and unclear results are named; the others gave an inactive call (follow-up assays come after a bar, where shown). This is a sample that favours compounds with a hit; in the whole collection about 3.7% have one here.

CCOc1ccccc1N(C)C(=O)c1cc2c(=O)n(CC)c3ccccc3c2s1	KCNK9 block -14 | KCNK9 block conf 70% | Kir2-1 spec inactive | KCNK9 uninduced 38%
COc1cccc(OCCNc2cc(Cl)ccc2[N+](=O)[O-])c1	KCNK9 block -12 | KCNK9 block conf 54% | Kir2-1 spec inactive | KCNK9 uninduced 34%
O=C(N/N=C/c1ccc(O)cc1O)c1ccc(CN2C(=O)c3cccc4cccc2c34)cc1	KCNK9 block -12, KCNK3 inh -12 | KCNK9 block conf 37% | Kir2-1 spec inactive | KCNK9 uninduced 33%
CN(c1ccc(OCC(=O)NCCc2ccccc2)cc1)S(=O)(=O)c1ccc(Cl)cc1	none
O=C(NCCNc1ccc([N+](=O)[O-])cc1C(F)(F)F)c1cccc(F)c1	none | KCNK9 block conf inactive | Kir2-1 spec inactive | KCNK9 uninduced inactive
CCc1nnc(NC(=O)CSc2nnc(C3CC3)n2C)s1	none
O=c1ccn(Cc2ccccc2)cc1	none
Cc1ccc(S(=O)(=O)Nc2ccccc2C(=O)Nc2nc(-c3ccc(F)cc3)cs2)cc1	KCNK9 block -10 | KCNK9 block conf 64% | Kir2-1 spec inactive | KCNK9 uninduced 39%
Cc1ccc2c(c1)C(c1ccccc1)N(C(=O)c1c(F)cccc1Cl)CC(=O)N2 (stereo unspecified)	none
CN(CCCC1CCCC1)C(=O)c1cc(COc2ccc(F)cc2F)on1	none | KCNK9 block conf inactive | Kir2-1 spec inactive | KCNK9 uninduced inactive
Cc1c(C(=O)NCCSCc2c(F)cccc2Cl)cnn1-c1ccc(Cl)cc1	none | KCNK9 block conf inactive | Kir2-1 spec inactive | KCNK9 uninduced inactive
Fc1cccc(NCCc2c[nH]c3ccccc23)n1	none
COc1ccc(CN2CCN(C(c3ccc(F)cc3)c3ccc(F)cc3)CC2)c(OC)c1OC	none | KCNK9 block conf inactive | Kir2-1 spec inactive | KCNK9 uninduced inactive
O=C(O)c1cc2c(ccc3ccccc32)o1	none
CCN(CC)CCN(C(=O)c1ccc(CN2CCCCC2)o1)C(C(=O)NC1CCCCC1)c1ccc(F)cc1 (stereo unspecified)	none
COc1ccc2c(c1)-c1c(sn(-c3ccc(OC)c(OC)c3)c1=S)C(C)(C)N2	none | KCNK9 block conf inactive | Kir2-1 spec inactive | KCNK9 uninduced inactive
C[C@H](CO)N1C[C@H](C)[C@@H](CN(C)S(=O)(=O)c2ccc(F)cc2)Oc2c(NC(=O)CCC(F)(F)F)cccc2C1=O	none (no result: Kir21 block, hERG rescue, KCNK9 block, KCNQ1 act, KCNQ1 block)
O=c1sc(N2CCN(c3ccccc3F)CC2)nc2ccsc12	KCNK9 block -13 | KCNK9 block conf 36% | Kir2-1 spec inactive | KCNK9 uninduced 40%
COc1ccc(CSCC(=O)Nc2ccccc2SC)cc1	none | KCNK9 block conf inactive | Kir2-1 spec inactive | KCNK9 uninduced inactive
CCCCC(=O)Nc1cccc(NC(=O)c2ccc(Br)o2)c1	KCNK9 block -8.5 | KCNK9 block conf 43% | Kir2-1 spec inactive | KCNK9 uninduced inactive
COc1ccccc1/C=C/c1nc(S(=O)(=O)c2ccccc2)c(N(C)C)o1	KCNK9 block -11 | KCNK9 block conf 53% | Kir2-1 spec inactive | KCNK9 uninduced 28%
COc1ccc(OC)c(Nc2nc(C3CC3)nc3c2nnn3Cc2ccccc2)c1	none | KCNK9 block conf inactive | Kir2-1 spec inactive | KCNK9 uninduced inactive
CC(=O)N1CCCc2ccc(NS(=O)(=O)c3ccccc3)cc21	none
CCOC(=O)CCN	none
CC(C)(C)[C@H]1C=C(C(=O)NCc2ccccc2)O[C@@H](OCCCCO)C1	none | KCNK9 block conf inactive | Kir2-1 spec inactive | KCNK9 uninduced inactive
O=C(/C=C/c1ccc(-c2ccccc2[N+](=O)[O-])o1)c1ccccc1	KCNK9 block -8.48 | KCNK9 block conf 40.5% | Kir2-1 spec inactive | KCNK9 uninduced 28.5%
CC1CCc2nc(NC(=O)c3cc(C(C)(C)C)nn3C)sc2C1 (stereo unspecified)	none
Cc1ccc(-c2[nH]c3ccccc3c2SCCNC(=O)c2cc3ccccc3oc2=O)cc1	KCNQ1 block 6 | KCNK9 block conf inactive | Kir2-1 spec inactive | KCNK9 uninduced inactive
CC(C1CC2CCC1C2)n1c(-c2cccs2)n[nH]c1=S (stereo unspecified)	KCNK9 block -11.4 | KCNK9 block conf 53.5% | Kir2-1 spec inactive | KCNK9 uninduced inactive
COc1ccc(/C=C(\C#N)C(=O)NCCc2ccccc2)cc1OCc1ccccc1	none | KCNK9 block conf inactive | Kir2-1 spec inactive | KCNK9 uninduced inactive
CCn1c(SCCOc2ccc(Cl)cc2)nnc1-c1cccs1	Kir21 block -5.8 | KCNK9 block conf inactive | Kir2-1 spec inactive | KCNK9 uninduced inactive
C=CCSc1nc2c(c(=N)n1CC=C)C1CCCC1S2 (stereo unspecified)	KCNK9 block -18 | KCNK9 block conf inactive | Kir2-1 spec inactive | KCNK9 uninduced 36%
Cc1ccc(C(=O)/C=C/NNC(=O)c2ccccc2O)cc1	none
Fc1ccccc1OCC1CCCN(Cc2nc(CC3CC3)no2)C1 (stereo unspecified)	none | KCNK9 block conf inactive | Kir2-1 spec inactive | KCNK9 uninduced inactive
N#Cc1nc(-c2ccco2)oc1N1CCCC1	none
Cc1[nH][nH]c(=O)c1C(c1ccc(-c2ccc(Cl)c(Cl)c2)o1)c1c(C)[nH][nH]c1=O	KCNQ1 act 10 | KCNK9 block conf inactive | Kir2-1 spec inactive | KCNK9 uninduced inactive
CCCC(=O)Nc1nc(C)c(-c2csc(Nc3ccccc3OC)n2)s1	none
COc1ccc(NC(=O)c2cccs2)cc1NC(=O)c1ccco1	none
COc1cccc(-n2cc(CN(C)Cc3nc(Cc4cccc(F)c4)no3)cn2)c1	none | KCNK9 block conf inactive | Kir2-1 spec inactive | KCNK9 uninduced inactive
Cc1ccccc1NC(=O)c1sc2nc3c(c(-c4ccco4)c2c1N)CCC3	KCNK9 block -8.12 | KCNK9 block conf 30.0% | Kir2-1 spec inactive | KCNK9 uninduced 26.5%
Cc1c(C(=O)c2ccccc2)oc2ccc3ccccc3c12	KCNK9 block -11 | KCNK9 block conf 56% | Kir2-1 spec inactive | KCNK9 uninduced 40%
CC1=NN(c2ccccc2)C(=O)/C1=C/c1cccs1	none
Cc1cc(OCC(=O)N(C)Cc2ccccc2)ccc1Cl	none
Cn1c(CN2CCCC(C(=O)c3ccc4c(c3)OCO4)C2)nc2ccccc21 (stereo unspecified)	none | KCNK9 block conf inactive | Kir2-1 spec inactive | KCNK9 uninduced inactive
O=C(O)c1ccc(-c2nc(-c3cccc(C(F)(F)F)c3)cs2)cc1	none | KCNK9 block conf inactive | Kir2-1 spec inactive | KCNK9 uninduced inactive

Screens: PubChem BioAssay, Johns Hopkins Ion Channel Center
